Only some compounds are listed: those with a hit (about 4.9% of all), similar ones and a draw of the others.
STAT1 act-1: STAT1 signaling activators, primary screen, cell-based, HTS, luciferase reporter; 2.6% of 200,000 active; activation (% of control), % at 5.5 µM; AID 932, 2007; NIH 3T3 STAT1-luciferase reporter, IFN-gamma, luminescence; 100% = IFN-gamma alone, no compound;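 active means activation above the screen-wide mean activation plus 3 SD, cut at about 130% in these data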;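 further: raw ratio to IFN-gamma control signal so 100% means no change and 0% no light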
STAT1 blocker: STAT1 signaling inhibitors, primary screen, cell-based, HTS, luciferase reporter. inhibition, % at 5.5 µM. 0.35% of 200,000 active. NIH 3T3 STAT1-luciferase reporter, IFN-gamma, luminescence;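 active means inhibition above a set limit, the mean inhibition across all tested compounds plus 3 SD, cut at about 34% in these data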;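 further: 0% = IFN-gamma with DMSO and 100% = IFN-gamma with 300 µM nifuroxazide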
STAT3 inh: IL-6 driven STAT3 reporter inhibitors, primary screen, U3A cells, luciferase, luminescence, MLSCN library; IL-6 STAT3-luciferase reporter; host cell line lacks STAT1; inhibition, % at 5.5 µM; 0.89% of 190,000 active;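 active means inhibition above the mean inhibition across all screened compounds plus 3 SD, cut at about 44% in these data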;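 further: 0% = DMSO only wells and 100% = 100 µM nifuroxazide control wells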
STAT3 act-1: IL-6 driven STAT3 reporter potentiators, primary screen, U3A cells, luciferase, luminescence, MLSCN library. IL-6 STAT3-luciferase reporter; 100% = signal with IL-6 EC80 alone. activation (% of control), % at 5.6 µM. 0.91% of 190,000 active;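 active means activation above the screen-wide mean of compound activation plus 3 SD, cut at about 130% in these data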;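 further: 0% = background luminescence of wells with medium and substrate only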
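Assay system – human STAT1-deficient U3A cells with stable STAT3-luciferase reporter · Also added – IL-6 (33 ng/mL) · Schedule – compound 1 h, then IL-6 6 h at 37 °C · Technique – reporter luminescence signal · Evaluation – % activation versus median of IL-6-stimulated wells · Benchmarks – IL-6-only wells as 100% reference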
APP 5'UTR act: activators of APP 5'UTR luciferase reporter, primary screen, SH-SY5Y cells | SH-SY5Y APP 5'UTR luciferase reporter, luminescence; zero percent = DMSO vehicle wells | activation, % at 2 µM | 1% of 190,000 active | AID 1276, 2008;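 active means activation above a set limit, based on mean plus 3 SD of controls, cut at about 140% in these data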
NF-kB expr up: activators of NF-kB expression in neurons, primary screen, cell-based, HTS; human neuronal cells, NF-kB reporter expression; hits give high values; fold change at 12.5 µM; 1.6% of 190,000 active; AID 1239, 2008; in the data active means fold change above about 3.3
STAT3 act-2: STAT3 reporter potentiators, retest of hits, confirmation, U3A cells, luciferase, luminescence; shares compounds with STAT3 act-1; IL-6 potentiation; U3A cells lack STAT1; 100 means same as IL-6 alone; potentiation (% of control), % at 5.7 µM; 64% of 1,200 active;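 active means percent activation of the STAT3 luciferase reporter above a set limit taken from the earlier primary screen, cut at about 130% in these data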;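 further: 0% = background signal of medium plus substrate and 100% = median of IL-6 with DMSO wells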
NFkB act STAT3ct: NF-kB reporter activators in human cells, counter-screen for STAT3 activator project. shares compounds with STAT3 act-1. NF-kappaB reporter activation. activation (% of control), % at 5.7 µM. 11% of 1,200 active. AID 1309, 2008; in the data active means activation above about 120%;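 further: reporter induced by TNF-alpha stimulation; 100% = median of stimulated DMSO wells and 0% = no signal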
STAT1 act-2: STAT1 reporter activators, IFN-gamma induced, counter-screen for STAT3 activator project, cell-based, NIH 3T3, luciferase luminescence; shares compounds with STAT3 act-1; NIH 3T3 STAT1-luciferase reporter; activation (% of control), % at 5.7 µM; 13% of 1,200 active; AID 1318, 2008;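 active means activation above the solvent-only control well mean plus 3 SD, set per screening run, cut at about 120% in these data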;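 further: 100% = IFN-gamma with DMSO median signal so 100% means no change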
Starred values were filed as active, the others as inactive.

How did O=C(CCCc1nc2ccccc2s1)NNC(=O)CCN1CCN(Cc2ccccc2)CC1 do in these assays?
STAT1 act-1: 102; STAT1 blocker: -4; STAT3 inh: -3; STAT3 act-1: 104; APP 5'UTR act: 4; NF-kB expr up: 1.1

What do the screens show for `CN(C)CC1CCCCC1OC(=O)/C=C/c1ccc(Cl)cc1Cl` (centres undefined)?
STAT1 act-1: 96; STAT1 blocker: 3; STAT3 inh: -6; STAT3 act-1: 106; APP 5'UTR act: 23; NF-kB expr up: 1.2

How did Cc1ccc2cccc(NC(=S)NC(=O)c3c(Br)cnn3C)c2n1 do in these assays?
STAT1 act-1: 99; STAT1 blocker: 1; STAT3 inh: -44; STAT3 act-1: 139*; APP 5'UTR act: -2; NF-kB expr up: 1.1; STAT3 act-2: 117; NFkB act STAT3ct: 108; STAT1 act-2: 103

What do the screens show for `Cc1ccc(Nc2nc(-c3sc(NC(=O)c4cccc(Cl)c4)nc3C)cs2)cc1`?
STAT1 act-1: 109; STAT1 blocker: -10; STAT3 inh: -70; STAT3 act-1: 156*; APP 5'UTR act: 31; NF-kB expr up: 1.2; STAT3 act-2: 113; NFkB act STAT3ct: 110; STAT1 act-2: 113

How did Cc1ccc(NC(=O)c2c(Cl)n(C)c3ccccc23)cc1 do in these assays?
STAT1 act-1: 108; STAT1 blocker: -9; STAT3 inh: -68; STAT3 act-1: 170*; APP 5'UTR act: 37; NF-kB expr up: 1.7; STAT3 act-2: 190*; NFkB act STAT3ct: 123*; STAT1 act-2: 132*

What do the screens show for `NNC(=O)c1cccc(COc2cccc(Br)c2)c1`?
STAT1 act-1: 111; STAT1 blocker: -12; STAT3 inh: 5; STAT3 act-1: 97; APP 5'UTR act: 43; NF-kB expr up: 1.8

How did S=c1[nH]nc(CSc2nc3ccccc3s2)o1 do in these assays?
STAT1 act-1: 91; STAT1 blocker: 10; STAT3 inh: -43; STAT3 act-1: 142*; APP 5'UTR act: 6; NF-kB expr up: 1.1; STAT3 act-2: 142*; NFkB act STAT3ct: 100; STAT1 act-2: 97

How did CCOC(=O)c1sc(NCc2ccco2)c(-c2nc3ccccc3s2)c1N do in these assays?
STAT1 act-1: 103; STAT1 blocker: -2; STAT3 inh: -65; STAT3 act-1: 158*; APP 5'UTR act: 3; NF-kB expr up: 1.2; STAT3 act-2: 136*; NFkB act STAT3ct: 101; STAT1 act-2: 104

What do the screens show for `Cc1ccccc1-c1cc(-c2ccccc2O)on1`?
STAT1 act-1: 102; STAT1 blocker: -3; STAT3 inh: -70; STAT3 act-1: 168*; APP 5'UTR act: 197*; NF-kB expr up: 9.7*; STAT3 act-2: 184*; NFkB act STAT3ct: 114; STAT1 act-2: 99

How did O=C(C1CCCO1)N1CCN(c2c3c(nc4cc(-c5ccc(F)cc5)nn24)CCC3)CC1 (centres undefined) do in these assays?
STAT1 act-1: 99; STAT1 blocker: 2; STAT3 inh: -31; STAT3 act-1: 137*; APP 5'UTR act: 22; NF-kB expr up: 0.44; STAT3 act-2: 120; NFkB act STAT3ct: 107; STAT1 act-2: 94

Results for COc1cc(-c2nc3ccccc3s2)ccc1O ?
STAT1 act-1: 104; STAT1 blocker: -4; STAT3 inh: -48; STAT3 act-1: 141*; APP 5'UTR act: 48; NF-kB expr up: 2.7; STAT3 act-2: 135*; NFkB act STAT3ct: 94; STAT1 act-2: 121*

What do the screens show for `COc1ccc(N=Cc2sc3ccccc3c2Cl)cc1`?
STAT1 act-1: 126; STAT1 blocker: -29; STAT3 inh: -40; STAT3 act-1: 137*; APP 5'UTR act: -6; NF-kB expr up: 1.5; STAT3 act-2: 110; NFkB act STAT3ct: 115; STAT1 act-2: 132*

What do the screens show for `COC(=O)c1cccc(NC(=O)CCCOc2cccc(C)c2)c1`?
STAT1 act-1: 104; STAT1 blocker: -5; STAT3 inh: -35; STAT3 act-1: 136*; APP 5'UTR act: 6; NF-kB expr up: 0.96; STAT3 act-2: 113; NFkB act STAT3ct: 105; STAT1 act-2: 102

What do the screens show for `Cc1ccc(C(=O)/C=C/NCc2ccc(F)cc2)cc1`?
STAT1 act-1: 120; STAT1 blocker: -23; STAT3 inh: 3; STAT3 act-1: 97; APP 5'UTR act: 0; NF-kB expr up: 1.4

What do the screens show for `O=S(=O)(Nc1ccc(-c2nc3cccnc3s2)cc1)c1cccs1`?
STAT1 act-1: 112; STAT1 blocker: -14; STAT3 inh: -5; STAT3 act-1: 108; APP 5'UTR act: 19; NF-kB expr up: 1.7

What do the screens show for `O=C(Cc1cscn1)c1ccc(O)cc1O`?
STAT1 act-1: 103; STAT1 blocker: -3; STAT3 inh: -49; STAT3 act-1: 146*; APP 5'UTR act: 1; NF-kB expr up: 1.2; STAT3 act-2: 100; NFkB act STAT3ct: 100; STAT1 act-2: 104

What do the screens show for `O=C(CNc1ccccc1-c1ccccc1)NCc1ccccc1`?
STAT1 act-1: 101; STAT1 blocker: -1; STAT3 inh: -6; STAT3 act-1: 105; APP 5'UTR act: -22; NF-kB expr up: 0.92

Results for C=CCn1c(SCc2c(C)noc2C)nc2cc(C(=O)O)ccc2c1=O ?
STAT1 act-1: 102; STAT1 blocker: -2; STAT3 inh: 13; STAT3 act-1: 92; APP 5'UTR act: -3; NF-kB expr up: 2.8

What do the screens show for `CCCCn1c(=O)c(CCC(=O)OCC(=O)NCc2ccc(OC)c(OC)c2)nc2ccccc21`?
STAT1 act-1: 108; STAT1 blocker: -7; STAT3 inh: 3; STAT3 act-1: 102; APP 5'UTR act: 16; NF-kB expr up: 1.1

High-throughput results (PubChem)
